Assay [1] has as its target T1, Geranylgeranyl transferase type I (Homo sapiens) (UniProt P49354+P53609). In words: Inhibition of GGTase1 in human RPMI8226 cells assessed as decrease in Rap1a geranylgeranylation after 48 hrs by Western blot method. The assay is classed as cell-based. The essentials:
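RPMI-8226 myeloma cells exposed 48 h to varying compound concentrations, lovastatin 10 μM as positive control. Whole-cell lysate made in RIPA buffer with protease/phosphatase inhibitors, protein by BCA; equal protein run on SDS-PAGE, blotted to PVDF, probed with antibody recognising only unmodified Rap1a, β-tubulin as loading control, HRP secondary with ECL detection.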
(In western blotting, separated proteins are transferred to a membrane and probed.)

Assay [2] deals with T2, Geranylgeranyl pyrophosphate synthase (Homo sapiens, UniProt O95749).
T2 sequence (O95749 whole entry): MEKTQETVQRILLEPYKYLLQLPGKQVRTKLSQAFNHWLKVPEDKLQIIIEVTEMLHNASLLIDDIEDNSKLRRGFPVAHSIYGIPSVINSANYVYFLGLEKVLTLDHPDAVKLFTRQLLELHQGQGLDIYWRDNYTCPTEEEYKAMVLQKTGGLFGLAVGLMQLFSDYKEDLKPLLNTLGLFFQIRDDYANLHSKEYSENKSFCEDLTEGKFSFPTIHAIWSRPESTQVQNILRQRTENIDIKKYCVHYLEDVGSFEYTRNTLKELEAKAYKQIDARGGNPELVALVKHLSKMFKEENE
Nature of the assay: Inhibition of recombinant GGDPS (unknown origin) using FPP as substrate pretreated for 10 mins followed by substrate addition after 30 mins in presence of [14C]-IPP by liquid scintillation counting analysis. The essentials: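 Recombinant GGDPS from a commercial source; compounds tested in duplicate at multiple concentrations, three independent experiments. IC50 values from concentration-response curves by Chou–Talalay median-effect analysis.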

The species entered for assay [3] is Homo sapiens. In words: Inhibition of Rab GGTase2 in human RPMI8226 cells assessed as decrease in Rab GTPase geranylgeranylation by measuring accumulation of intracellular lambda light chain after 48 hrs by ELISA. It counts as cell-based. An outline of the steps:
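RPMI-8226 cells treated 48 h with varying compound concentrations (lovastatin 10 μM control). Intracellular lambda light chain in whole-cell lysate quantified by human lambda ELISA, normalised to total protein (BCA), expressed as percent of untreated control; mean + SD, n=3; unpaired two-tailed t-test, p < 0.05.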
A general note: In an ELISA, binding on a coated surface is turned into a signal by an enzyme label.

The species entered for assay [4] is Homo sapiens. In words: Inhibition of Rab GGTase2 in human RPMI8226 cells assessed as decrease in Rab6 geranylgeranylation after 48 hrs by western blot analysis. It counts as cell-based. An outline of the steps: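 RPMI-8226 cells, 48 h with varying compound concentrations, lovastatin 10 μM as control. Cells lysed with Triton X-114; detergent (membrane) fraction immunoblotted for Rab6 with calnexin loading control. Rab6 band densitometry normalised to calnexin, then to untreated cells (relative intensity).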

For assay [5], the species on record is Homo sapiens. In words: Inhibition of Rab GGTase2 in human RPMI8226 cells assessed as decrease in Rab GTPase geranylgeranylation by measuring accumulation of intracellular lambda light chain at 0.1 to 50 uM after 48 hrs by ELISA. It counts as cell-based. The essentials: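 Intracellular lambda light chain in RPMI-8226 cells after 48 h incubation with compounds (lovastatin 10 μM positive control). Quantified by human lambda light chain ELISA on whole-cell lysate and normalised to BCA total protein. Results given as percent of untreated control, mean + SD, n=3. Significance by unpaired two-tailed t-test, p < 0.05.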

The species named for assay [6] is Homo sapiens. Nature of the assay: Inhibition of Rab GGTase2 in human RPMI8226 cells assessed as decrease in Rab6 geranylgeranylation at 5 to 50 uM after 48 hrs by western blot analysis. The assay is classed as cell-based. The essentials:
(§1)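 Membrane-bound Rab6 measured in RPMI-8226 cells treated 48 h (lovastatin 10 μM positive control). Cells lysed with Triton X-114 and the detergent (membrane) fraction immunoblotted for Rab6, with calnexin as loading control. Densitometry gives Rab6/calnexin relative to untreated cells.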

A short description of assay [7]: Inhibition of recombinant rat FTase using FDP as substrate measured after 1 hr by dansyl-GCVLS dye based fluorescence assay. An outline of the steps:
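Recombinant FTase 18 nM started reactions in 50 mM HEPPSO, 5 mM TCEP-HCl, 5 mM MgCl2 with 10 μM FDP and 5 μM dansyl-GCVLS, 30 °C for 1 h, with or without compound. Peptide prenylation followed as rise in dansyl fluorescence (ex 340 / em 520 nm) over time. IC50 by Chou–Talalay analysis.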

Assay [8] has as its target geranylgeranyltransferase type-I (Rattus norvegicus, UniProt P53610+Q04631). Nature of the assay: Inhibition of recombinant rat GGTase1 expressed in Escherichia coli using GGDP as substrate measured after 2 hrs by dansyl-GCVLS dye based fluorescence assay. The essentials: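 Recombinant GGTase I 24 nM added to 50 mM HEPPSO, 5 mM TCEP-HCl containing 10 μM GGDP and 5 μM dansyl-GCVLS. Incubated 2 h at 30 °C with or without compound, with prenylation tracked as dansyl fluorescence increase (ex 340 / em 520 nm) over time. IC50 from Chou–Talalay curve fitting.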

Assay [9] has as its target T3, Farnesyl pyrophosphate synthase (Homo sapiens, UniProt P14324).
T3 sequence (P14324 whole entry): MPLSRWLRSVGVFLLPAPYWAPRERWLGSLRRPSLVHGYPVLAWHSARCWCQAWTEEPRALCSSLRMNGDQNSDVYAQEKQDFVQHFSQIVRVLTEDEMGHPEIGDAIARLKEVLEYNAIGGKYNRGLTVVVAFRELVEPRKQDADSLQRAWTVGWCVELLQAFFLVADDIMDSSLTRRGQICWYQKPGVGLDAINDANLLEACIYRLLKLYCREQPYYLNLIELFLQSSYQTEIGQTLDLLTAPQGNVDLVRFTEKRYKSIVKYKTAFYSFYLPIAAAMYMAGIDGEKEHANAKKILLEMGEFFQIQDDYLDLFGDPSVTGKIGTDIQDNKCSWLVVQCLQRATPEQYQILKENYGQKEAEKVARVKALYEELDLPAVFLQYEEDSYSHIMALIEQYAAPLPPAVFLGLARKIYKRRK
In words: Inhibition of recombinant FDPS (unknown origin) using GPP as substrate pretreated for 10 mins followed by substrate addition after 30 mins in presence of [14C]-IPP by liquid scintillation counting method. An outline of the steps:
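Recombinant FDPS assayed by a previously described method, each concentration in duplicate, three independent experiments. IC50 derived from concentration-response curves by Chou–Talalay median-effect analysis.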

Assay [10] deals with T1, Geranylgeranyl transferase type I (Homo sapiens). In words: Inhibition of GGTase1 in human RPMI8226 cells assessed as decrease in Rap1a geranylgeranylation at 0.1 to 50 uM after 48 hrs by Western blot method. The assay is classed as cell-based. An outline of the steps:
(§2)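 RPMI-8226 myeloma cells exposed 48 h to test compounds over a range of concentrations, lovastatin 10 μM as positive control. Whole-cell RIPA lysates with protease/phosphatase inhibitors, protein by BCA; equal protein run on SDS-PAGE and immunoblotted with antibody recognising only unmodified Rap1a, β-tubulin as loading control, HRP secondary with ECL detection.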

Assay [11] has the same target. Nature of the assay: Inhibition of GGTase1 in human RPMI8226 cells assessed as decrease in Rap1a geranylgeranylation at 0.5 uM after 48 hrs by Western blot method. It counts as cell-based. The essentials:
as §2

Assay [12] is filed under the species Homo sapiens. Nature of the assay: Inhibition of Rab GGTase2 in human RPMI8226 cells assessed as disruption of Rab6 geranylgeranylation at 1 to 10 uM after 48 hrs by western blot analysis. The assay is classed as cell-based. An outline of the steps: as §1

pIC50: −log10 of the molar value. Activity calls are given as the source filed them. No cut-off for these calls is given here.

Take `CC(C)=CCC/C(C)=C/CCn1cc(CC(P(=O)(O)O)P(=O)(O)O)nn1`: the INH in assay [1], in assay [3] and in [4] was 0.09 µM each time. Besides, in assay [2], the pIC50 (as a rule, −log10 of the IC50, conventionally taken in molar units) was 6.77.

Regarding `CC(C)=CCC/C(C)=C/CCCn1cc(CC(P(=O)(O)O)P(=O)(O)O)nn1`, the inhibition entry in assay [5], in assay [6] and in [10] was “Active” each time. Also, the pIC50 in assay [7] is under 4.00; in [8], under 4.00; in assay [9] it was 4.48.

In the case of `CC(C)=CCCCn1cc(CC(P(=O)(O)O)P(=O)(O)O)nn1`, the inhibition result in [5], in [6] and in [10] was “Active” each time. In addition, the negative-log IC50 (pIC50) in [7] was under 4.00; in assay [8], under 4.00; in assay [2] it was 5.44; in [9] it was under 4.00.

On to `CC(C)=CCC/C(C)=C\CCCn1cc(CC(P(=O)(O)O)P(=O)(O)O)nn1`, for which the inhibition result in assay [11], in assay [5] and in assay [12] was “Active” throughout. The pIC50 is under 4.00 in assay [7], under 4.00 in [8] and 4.53 in [9].

The values above are taken from ChEMBL document CHEMBL4011604, “Bishomoisoprenoid triazole bisphosphonates as inhibitors of geranylgeranyl diphosphate synthase” (Bioorg Med Chem, 2017).
